Screens (PubChem)
HTR2A ag – mouse HTR2A agonism via beta-arrestin recruitment. CHO-K1 mHTR2A beta-arrestin complementation, luminescence; percent of 30 µM serotonin response. activation, % at 7.6 µM. P35363. 360,000 tested, 0.66% active. AID 624169;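 active = activation above a run cutoff, the mean activation of all tested compounds plus 3 SD, cut at about 14% in these data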;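 note: 0% = plate median of compound wells and 100% = 30 µM serotonin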
Target sequence (P35363 whole entry, looked up): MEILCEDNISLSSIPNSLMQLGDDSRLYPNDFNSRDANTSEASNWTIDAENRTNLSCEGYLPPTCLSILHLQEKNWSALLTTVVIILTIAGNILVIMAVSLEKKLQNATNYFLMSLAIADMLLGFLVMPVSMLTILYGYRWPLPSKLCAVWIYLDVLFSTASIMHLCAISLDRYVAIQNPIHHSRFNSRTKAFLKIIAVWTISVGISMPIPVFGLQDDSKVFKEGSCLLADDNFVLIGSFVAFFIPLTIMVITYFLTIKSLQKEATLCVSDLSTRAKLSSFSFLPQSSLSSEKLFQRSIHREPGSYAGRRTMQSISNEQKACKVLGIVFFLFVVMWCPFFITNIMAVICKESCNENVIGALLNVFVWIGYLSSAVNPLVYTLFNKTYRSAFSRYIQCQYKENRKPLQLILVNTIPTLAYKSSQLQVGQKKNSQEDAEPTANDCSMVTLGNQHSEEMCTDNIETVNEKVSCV
AHR activator – human AHR activation; AID 2796; activation, % at 5 µM; AHR-responsive luciferase reporter cells, luminescence; 320,000 tested, 2.5% active; in the data active = activation above about 47%;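 note: 0% = vehicle wells and 100% = reference agonist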
AI-2 QS modul – modulators of Vibrio harveyi AI-2 quorum sensing system | Vibrio harveyi JMH597 AI-2 luminescence/OD600 ratio, 9 h; hits give low values; strain lacks LuxN and CqsS sensors; 0 = neutral-control median | activity change, % at 7.5 µM | 300,000 tested, 0.4% active | AID 2094; in the data active = activity change below about -75%, passing the limit was not always enough;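 note: luminescence divided by OD600 gain over 9 h not by final OD600 alone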
MsrA inh – inhibits bovine methionine sulfoxide reductase A | inhibition, % at 15.5 µM | 360,000 tested, 0.75% active | purified bovine MsrA, absorbance read-out; in the data active = inhibition above about 4.5%;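 note: 0% = vehicle wells with enzyme and 100% = reference inhibitor wells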
Tb MetRS inh – Trypanosoma brucei MetRS inhibition; purified T. brucei MetRS, ATP depletion, Kinase-Glo luminescence; inhibition, % at 11.9 µM; 360,000 tested, 0.4% active;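 active = inhibition above a per-plate cutoff of the control wells' mean inhibition plus 3 SD, cut at about 5.5% in these data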;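 note: 0% = DMSO wells median and 100% = median of wells with control inhibitor compound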
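System: purified T. brucei MetRS enzyme / Detection: Kinase-Glo luciferase luminescence reporting remaining unconsumed ATP / Medium: HEPES buffer with MgCl2, KCl, DTT, spermine, BSA, pyrophosphatase / Replication: singlicate, one well per compound / Evaluation: percent inhibition relative to median high and low control wells / Schedule: 2 h aminoacylation at 25 °C after 15 min preincubation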
MsrA act – bovine methionine sulfoxide reductase A activation. activation, % at 10.6 µM. purified bovine MsrA, absorbance read-out. AID 602163. 360,000 tested, 0.3% active; in the data active = activation above about 7.5%;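 note: 0% = vehicle and 100% = reference activator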
An asterisk follows results filed as active; . = no result shown. Only some compounds are listed: those with a hit (about 4.4% of all), similar ones and a draw of the others.

SMILES | HTR2A ag | AHR activator | AI-2 QS modul | MsrA inh | Tb MetRS inh | MsrA act
O=[N+]([O-])c1ccc(O)c(C=Nc2ccc3nc(-c4ccccc4)[nH]c3c2)c1 | -8 | 67* | 26 | 2 | 0 | -2
COc1cc2c(cc1OC)[C@@H](NC(=O)CCc1ccccc1)[C@H](O)C2 | 4 | . | . | 1 | 1 | -2
COc1ccc(C(=O)O/N=C(\N)Cc2ccc(Cl)cc2)cc1OC | -4 | 0 | 26 | 0 | 0 | 0
CC(C)C(NC(=O)c1ccc(C(C)(C)C)cc1)C(=O)NCc1ccccn1 (centres undefined) | -2 | 1 | . | 0 | -1 | -7
CCOC(=O)c1cccc(NC(=O)COc2nsnc2N2CCOCC2)c1 | 4 | 8 | . | 0 | -1 | -10
Cc1onc(-c2ccccc2Cl)c1C(=O)NC1CCCCCC1 | 4 | 0 | 14 | 0 | 0 | -3
Cn1c(C(=O)NCC2CCCO2)cc2c(=O)n(C)c3ccccc3c21 (centres undefined) | 2 | 49* | 29 | 2 | -1 | 0
COc1ccc(Cl)cc1S(=O)(=O)N1CCC(C(=O)N2CCOCC2)CC1 | 0 | -2 | 21 | 2 | 0 | -4
CCC(C)NC(=O)c1cc2c(=O)n3cccc(C)c3nc2s1 (centres undefined) | 4 | 65* | 24 | 2 | -1 | 0
CCOc1ccc(S(=O)(=O)N2CCC(C(=O)NCCc3ccc(S(N)(=O)=O)cc3)CC2)cc1 | -5 | 1 | 11 | 2 | 0 | -2
O=C(N/N=C/c1ccc2c(c1)OCO2)c1cc(-c2ccccc2)nc2ccccc12 | -6 | 51* | 34 | 2 | -1 | -12
CN(C)CCOC(=O)/C(=C/c1cn(C)c2ccccc12)NC(=O)c1ccccc1 | 3 | 63* | 4 | 3 | 0 | -5
COc1ccccc1Nc1nc(-c2cccc([N+](=O)[O-])c2)cs1 | -1 | 79* | 7 | 1 | 0 | 0
C/C(=N\NC(=O)c1ccccc1)c1ccc2c(c1)OCO2 | -3 | 2 | 19 | 0 | 0 | 0
O=C1Nc2ccccc2/C1=C/c1cnc(-c2ccccc2)[nH]1 | 1 | 73* | 2 | 1 | 0 | -5
COc1ccccc1/C=C/C=N/n1c(-c2n[nH]c3c2CCC3)n[nH]c1=S | 4 | 55* | 18 | 0 | 0 | 2
COC(=O)[C@]12C[C@H](CC(=O)NCC3CCCCC3)C(=O)N(Cc3ccccc3)C1=C[C@H](C1CCCC1)O[C@@H]2C | . | . | . | 0 | . | .
COc1ccccc1NC(=O)c1oc2ccccc2c1C | -7 | . | . | 1 | 0 | -1
CCc1ccc(OCC(=O)NC(=S)Nc2ccc(C(C)=O)cc2)c(Br)c1 | 6 | 76* | 13 | -1 | -1 | -3
O=C(Nc1ccccc1)Nc1nc(-c2ccc(Cl)cc2)cs1 | -2 | -4 | 14 | 3 | -1 | -4
CC(C)C[C@H]1CN([C@@H](Cc2ccc(O)cc2)CN2CCC[C@H]2CN2C(=O)C(=O)NC[C@@H]2Cc2ccc(O)cc2)C(=O)C(=O)N1CCc1ccccc1 | 3 | . | . | 0 | 0 | 2
O=C1C=C(N2CCOCC2)CO1 | -4 | 1 | 2 | -1 | 0 | -3
Nc1ccccc1SC1CC(=O)N(c2ccc3c(c2)OCO3)C1=O (centres undefined) | -1 | 72* | 13 | -1 | 0 | -2
C/C(=N/NS(=O)(=O)c1cccc([N+](=O)[O-])c1)c1ccncc1 | -4 | -1 | 27 | 2 | 0 | -3
O=C(COc1ccc(Br)cc1)NNC(=O)Cc1ccc(S(=O)(=O)N2CCOCC2)s1 | 7 | . | . | -1 | 0 | -6
SMILES | HTR2A ag | AHR activator | AI-2 QS modul | MsrA inh | Tb MetRS inh | MsrA act
Nc1c(Cl)cc(C2=NCCn3nc4cc(C(F)(F)F)ccc4c32)cc1Cl | -1 | 54* | 15 | 1 | 0 | -1
CC1=NN(c2ccccc2)C(=O)/C1=C\c1cc(C)n(C)c1C | 0 | 54* | 30 | 0 | 0 | -3
O=C(Nc1ccc(F)c(F)c1)c1cnc(-c2ccccc2)nc1-c1ccccc1 | 3 | 65* | 3 | -1 | -1 | -13
Cc1cccc(Cl)c1OCCCCn1ccnc1 | 8 | 57* | -3 | 1 | -1 | -9
CCc1nc(NC(C)C)c2oc3ccccc3c2n1 | 4 | 16 | 10 | 0 | 0 | 3
O=C(O)CN1C(=O)/C(=C\c2ccccc2OCc2ccc(Cl)cc2)SC1=S | 0 | 59* | 49 | 2 | 0 | -3
Cc1ccccc1/C=N/Nc1nc2ccccc2[nH]1 | -3 | 65* | 8 | 2 | 2 | -9
CCOC(=O)c1c2n(c3ccc(OC(C)=O)cc13)CCC2 | 8 | 48* | 12 | -1 | 0 | -4
NC(=O)CSc1nc2ccccc2c(=O)n1CCc1ccccc1 | -1 | 75* | 23 | 2 | -1 | -2
COCCNC(=O)c1[nH]c(C(F)(F)F)nc1-c1ccccc1 | 1 | . | . | 0 | -1 | -3
CCc1nc2c(OCc3ccc(Cl)cc3Cl)cccn2c1N(C=O)Cc1ccc(OC)cc1 | 2 | . | . | 1 | 0 | -3
CCCc1nc(SCc2cccnc2)c2c(=O)n(C)c(=O)n(C)c2n1 | 6 | 52* | 24 | 0 | 0 | -5
Brc1ccc2c(c1)C(c1cccs1)=NNC(c1cccnc1)=N2 | -3 | 92* | 15 | 0 | 0 | -2
O=c1[nH]ncc(NCCc2ccccc2)c1Cl | 4 | -4 | 12 | 2 | 0 | -1
O=C(COC(=O)c1ccc(Br)o1)Nc1cccc(S(=O)(=O)N2CCCCC2)c1 | 1 | -1 | . | -1 | 0 | 2
CC(=O)Nc1nc(-c2ccccc2)nc(-c2ccccc2OC(C)=O)n1 | -4 | 75* | 9 | 1 | 0 | 7
Cc1[nH]c2ccccc2c1C(=O)c1c(N)[nH]c(C(=O)c2ccccc2)c1-c1ccc(Cl)cc1 | . | . | . | 1 | . | .
COc1ccc(C)cc1S(=O)(=O)NC1CC1 | -1 | 2 | 11 | -1 | 0 | -1
CCn1c(/N=C/c2ccccc2NS(=O)(=O)c2ccc(C)cc2)nc2ccccc21 | 1 | 8 | . | . | 6.5* | -10
CC(=O)c1cccc(Nc2nc(-c3ccccc3)cs2)c1 | 1 | 56* | 12 | 0 | -1 | -10
O=C(Cn1cnc2c(NCc3ccccc3)ncnc21)NCc1nc2ccccc2[nH]1 | -4 | . | . | 2 | 0 | -3
CCc1cc2c(=O)c(Oc3ccccc3F)c(C)oc2c(CN(C)C)c1O | 0 | 2 | 12 | 6.7* | -1 | -2
Nc1nnc(SCCOc2cccc(Br)c2)s1 | 2 | 1 | -79* | 0 | 0 | 3
COCCCNC(=O)C[C@H]1C[C@@]2(C(=O)OC)C(=C[C@H](COCc3ccccc3)O[C@@H]2C)N(CCC2=CCCCC2)C1=O | . | . | . | 0 | . | .
N#C/C(=C\c1cccs1)C(=O)N1CCOCC1 | -2 | -2 | 12 | 1 | 0 | -5
